Experimental data from ChEMBL document CHEMBL4513216, “Probing the Open Global Health Chemical Diversity Library for Multistage-Active Starting Points for Next-Generation Antimalarials” (ACS Infect Dis, 2020).

Test: Toxicity liver stage against HepG2, at 10uM
Type: cell-based
Parameters: test concentration 10 uM, cell line HepG2-A16-CD81EGFP
Conditions: human, HepG2-A16-CD81EGFP cells; read-out: INHIBITION
Outline: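 Uninfected HepG2-A16-CD81EGFP cells, 3 × 10^3 per well, 1536-well, plated on prespotted compound at 10 μM final, parasite-free screening media added to match infected plates; puromycin 10 μM positive, DMSO 0.5% negative; run in parallel with 48 h PbLuc assay at 37 °C, 5% CO2; viability by CellTiter-Glo luminescence, normalized to controls.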

| Compound | cytotoxicity at 10 µM [%] |
| --- | --- |
| CC(C)N1CCC(N2CCN(C3CCCCC3)CC2CCO)CC1 (centres undefined) | -9.63 |
| CCN1CCN(C(=O)c2ccn(C)c(=O)c2)CC1 | 8.66 |
| CS(=O)(=O)c1ccc(NCC2CCCO2)c(S(C)(=O)=O)c1 (centres undefined) | 3.72 |
| Cc1ccc(CNC2(Cc3cc(-c4ccccc4)on3)COC2)o1 | -3.24 |
| CCNC(=O)N1C[C@@H]2OCC(=O)N(Cc3cccnc3)[C@@H]2C1 | 7.95 |
| CCCC(O)CN1CCC(=O)N(CCOC)Cc2cc3c(cc21)OCO3 (centres undefined) | 6.91 |
| CO[C@@H]1CN(c2ccccc2)S(=O)(=O)[C@@]12CCN(CC1CC1)C2 | 1.84 |
| COc1ccc(CCC(=O)Nc2ccc3ncn(C)c(=O)c3c2)cc1 | 6.44 |
| CCOc1nn(CC)cc1-c1nnc(SCc2cccnc2)n1C | 5.97 |
| Cc1cc(NC(=O)Cn2cnc(-c3cccs3)cc2=O)no1 | -0.243 |
| O=C(NCc1ccccc1)N1CCC(Oc2ncccc2Cl)CC1 | 17 |
| O=C(NC1CCN(c2nccs2)CC1)c1cccs1 | 4.17 |
| Cc1nc(-c2nc(C(=O)N3CCOCC3)c3ccccn23)cn1C(C)C | 1.53 |
| O=C(c1ccco1)N1CCC[C@]2(C[C@H](Oc3ncccc3F)CO2)C1 | 2.49 |
| CCN1CC2(CC1=O)CN(C(=O)c1ccco1)CCN(C(=O)C(C)C)C2 (centres undefined) | -9.16 |
| CC(C)NC(=O)N1CCN(C(=O)C(C)C)CC2(CC(=O)N(C)C2)C1 (centres undefined) | -0.704 |
| O=C(N1CCOCC1)[C@@]12CCO[C@@H]1CCN(CC1CCC1)C2 | 11.1 |
| CN(C)Cc1nnc2n1CCCN(C(=O)c1c[nH]cn1)C2 | 3.77 |
| CC1CC(=O)c2cnc3nc(N4CCOCC4)[nH]c(=O)c3c2C1 (centres undefined) | 5.31 |
| O=C(COc1coc(CN2CCCCC2)cc1=O)Nc1ccccc1Cl | 3.72 |
| Cc1ccc(NC(=O)CCc2cnn(C)c2)cc1F | -1.69 |
| CCn1cc(NS(=O)(=O)c2ccc(F)cc2)c(C(=O)NCC(C)C)n1 | 6.6 |

| Compound | cytotoxicity at 10 µM [%] |
| --- | --- |
| CC(C)(C)C(=O)N1CCCC1(C(=O)N1CCCC1)c1cnccn1 (centres undefined) | 4.84 |
| O=C(NCCc1cc(N2CCOCC2)nc(NC2CC2)n1)C1CC1 | -0.995 |
| Cn1cnc(S(=O)(=O)N2CCCC2c2cnccn2)c1 (centres undefined) | -28.4 |
| CC(=O)N[C@@H]1CN(C(=O)c2cnc3ccccc3c2)C[C@H]1O | -12.1 |
| Cc1c(C(=O)N2CC(Cc3nccc4ccn(C)c34)C2)cnn1C | -26.3 |
| Cc1noc(C)c1-c1cncc(CC2CCN(C(=O)c3cc[nH]n3)C2)n1 (centres undefined) | -17.4 |
| O=C(C1CCCC1)N1CCC(c2ccnc(Nc3cnccn3)n2)C1 (centres undefined) | -24.6 |
| Cc1noc(C)c1-c1cc(CC2CCN(C(=O)c3cc[nH]n3)C2)ncn1 (centres undefined) | -13.4 |
| Cn1ccc(C(=O)N2CCOC(c3ccc(C(N)=O)cn3)C2)n1 (centres undefined) | -20 |
| Cn1nc(C2CN(C(=O)c3ccncc3)C2)c2nccnc21 | -8.8 |
| Cc1cc(-c2cnn(CCNC(=O)c3snnc3C)c2C2CC2)on1 | -7.16 |
| Cc1noc(C)c1-c1cncc(C2CCCN2Cc2cncnc2)n1 (centres undefined) | 5.25 |
| Cc1ccc(C)c(CC(=O)Nc2cccc(C(=O)N(C)C)n2)c1 | -6.56 |
| CC1CCCCN1C(=O)c1cn(-c2ccc(C(F)(F)F)cn2)nn1 (centres undefined) | -56.5 |
| CN(CCCc1ccccc1)C(=O)CCc1nc(-c2nnc[nH]2)no1 | -44.8 |
| O=C(C1CC1)N1CCCCCC1C1CCN(c2ncccn2)CC1 (centres undefined) | -9.56 |
| O=S(=O)(CCCn1cncn1)Cc1ccccc1Cl | -5.91 |
| CCOC(=O)CN(CC(F)(F)F)C(=O)c1nc(C)n2ccccc12 | -20.9 |
| CC(C)(C)OC(=O)N[C@H]1CCN(c2cncc(Br)c2)C1 | -52.8 |
| CC(C)c1noc(C(C)N2CCC(c3nc4ccccc4o3)CC2)n1 (centres undefined) | 8.05 |
| CC(CNC(=O)CCc1ccccn1)c1ccsc1 (centres undefined) | -3.3 |
| CNC(=O)c1cccnc1NCc1ccc(Cn2cccn2)cc1 | 17.9 |

| Compound | cytotoxicity at 10 µM [%] |
| --- | --- |
| COc1ccccc1S(=O)(=O)N1CC(N(C)C)Cc2ccccc21 (centres undefined) | 0.243 |
| Cc1ccsc1C(Cc1ccccc1)NC(=O)CNC(=O)C1CC1 (centres undefined) | 11.6 |
| Cc1csc(CCNC(=O)Nc2cc(C(F)(F)F)c[nH]c2=O)n1 | 8.13 |
| Cc1c(NCC(C)(C)C)cccc1C(=O)N(C)Cc1ncnn1C | 22.5 |
| Cc1n[nH]c(C)c1C1CCCN1C(=O)NCC(=O)Nc1ccccc1 (centres undefined) | 4.23 |
| COc1cc(OC)cc(C2(O)CCN(Cc3nc(C)c(C)o3)CC2)c1 | -7.06 |
| Cc1cc(C(=O)Nc2cccn(Cc3ccc(F)cc3)c2=O)no1 | 3.15 |
| N#Cc1c(N2CCN(CC3CCOC3)CC2)nc2ccccn12 (centres undefined) | 1.37 |
| Cn1c(N)nnc1SCc1cc(Br)ccc1Cl | -21.7 |
| Nc1nc(CN2CCN(c3nccs3)CC2)cs1 | 4.79 |
| CN(C(=O)c1cccn1C)C1CCC(NC(=O)OC(C)(C)C)CC1 (centres undefined) | -4.18 |
| Cc1cccc(OCCSCCn2nc3ccccn3c2=O)c1 | 6.47 |
| Cc1noc(C)c1CNC(C(=O)N1CCOCC1)C(C)C (centres undefined) | 4.55 |
| O=C(c1cc(-n2cccn2)ccn1)N(CC(F)(F)F)C1CCCC1 | 5.49 |
| Cc1ccc2cccc(S(=O)(=O)N(C)C3CCCN(C)C3)c2n1 (centres undefined) | 1.5 |
| CSC(CNS(N)(=O)=O)c1cccc(Cl)c1 (centres undefined) | -14.3 |
| CC(NCc1cccc(S(=O)(=O)N(C)C)c1)c1cccnc1 (centres undefined) | 1.56 |
| CN(C(=O)C1CSCN1S(=O)(=O)c1ccc(F)cc1)C1CC1 (centres undefined) | 1.18 |
| O=C(c1ccco1)N1CCO[C@@H]2CNC[C@@H]21 | -108 |
| c1cnc(N2CCOCC3(CNCCO3)C2)nc1 (centres undefined) | -112 |
| CN1CCN(Cc2ccoc2)Cc2cccnc21 | 0.899 |
| CC(=O)N1CCN(Cc2ccc(C(F)(F)F)cc2F)CC(O)C1 (centres undefined) | -5.34 |

| Compound | cytotoxicity at 10 µM [%] |
| --- | --- |
| CCc1cc(NCCNC(=O)c2cccnc2)n2nc(C)c(C)c2n1 | -3.05 |
| O=C(O)C1(Oc2ccc3ccccc3c2)CCN(c2ncccn2)CC1 | 1.46 |
| O=C(CC1CCC1)N1CCCC(CO)(CC2CC2)C1 (centres undefined) | 7.18 |
| CCc1ccccc1OC1CN(C(=O)c2sccc2N)C1 | 14.4 |
| Cc1cccnc1CN1CCN(CC(=O)N(C)C)[C@@H]2CS(=O)(=O)C[C@@H]21 | -2.33 |
| O=C(CN1CCc2onc(-c3ccccc3F)c2C1)NC1CC1 | 14.6 |
| COc1ccccc1CCN1CCCC(CN(C)Cc2ccc(C)o2)C1 (centres undefined) | -0.813 |
| CN(Cc1cccc(-n2cccn2)c1)C(=O)c1cccc(N(C)C)c1 | -0.809 |
| Cc1ccc(OCC2CCCN(Cc3ccc(CO)o3)C2)cc1 (centres undefined) | 5.66 |
| CCC(C)N(Cc1cccnc1)C(=O)CCSC (centres undefined) | 0.305 |
| O=C(c1ccc[nH]1)N1CCc2c(cccc2S(=O)(=O)N2CCOCC2)C1 | -15 |
| O=C(N[C@@H]1CCN(Cc2cc3ccccc3s2)C[C@H]1O)c1cccnc1 | -7.57 |
| CN(CCO)C1CCN(c2ncc3c(n2)CCN3c2ccccc2)CC1 | -2.3 |
| CC1(C)CN(C(=O)c2cnc(-c3ccccn3)nc2)CC[C@]1(C)O | -2.52 |
| CN1CCC(N2CCN(C(C(=O)O)c3cccc4c3OCC4)CC2)CC1 (centres undefined) | 11 |
| CC(C)C(Nc1nc(C(F)(F)F)nc2ccccc12)C(=O)O (centres undefined) | -1.98 |
| CCC(NC(=O)C(C)C)c1ccccc1C (centres undefined) | 5.81 |
| Cc1ccc([C@@H]2CN(S(=O)(=O)c3cc(C)ccc3F)C[C@H]2N(C)C)cc1 | -7.21 |
| COc1cn(-c2ccccc2)nc1C(=O)NCCN1CCCC(C)C1 (centres undefined) | 2.12 |
| O=C(c1ccc(-n2cnnc2)cc1)N1CCC(Nc2cccnn2)CC1 | -6.12 |
| CC1CN(C)CCN1CC(=O)NCCOc1cccc(F)c1 (centres undefined) | -11.7 |
| COc1ccccc1CC(=O)N1CCC(NCc2ccncc2)CC1 | -9.69 |

| Compound | cytotoxicity at 10 µM [%] |
| --- | --- |
| CN(C)c1cc(CNC(=O)Nc2ccc(C#N)cc2)ccn1 | -5.66 |
| CCc1nc(C2CCCN2CCS(=O)(=O)c2ccccc2)no1 (centres undefined) | -8.1 |
| c1ccc(-c2nc(CN3CCOC(Cn4cccn4)C3)co2)cc1 (centres undefined) | 0.724 |
| Cc1cccc(N(C)S(=O)(=O)c2cc(C(=O)O)cs2)c1 | -6.12 |
| CC(CCc1ccco1)NC(=O)Nc1cc(C(F)(F)F)c[nH]c1=O (centres undefined) | -6.9 |
| Cc1nc(CN2CCOC(CNc3cccnn3)C2)cs1 (centres undefined) | -12 |
| COC(=O)NCC1CCC2(CCNCC2)O1 (centres undefined) | 1.82 |
| Cn1cc(CN2CCC(c3cc(COc4cccc(Cl)c4)[nH]n3)C2)cn1 (centres undefined) | -2.93 |
| O=S(=O)(N1CCCCC1)N1CCc2nc(C3CCNCC3)ncc2C1 | -4.15 |
| Cn1ccnc1C(=O)N[C@@H]1CN(Cc2cccs2)[C@@H]2CCCO[C@@H]21 | 3.16 |
| Cc1ccc(C(=O)N2CC[C@@H]3CN(C4CCOCC4)CCO[C@@H]3C2)o1 | -121 |
| CC(C)c1nn(C)c(N(C)C)c1CNC(C)c1ccc2c(c1)OCO2 (centres undefined) | -4.49 |
| Cc1ccc(CN2CCc3c(COC(C)C)nn(C)c3C2)s1 | 0.661 |
| CN1CCC2(CC1)CN(CC1CC1)CC21CCNC1=O (centres undefined) | 2.02 |
| Cc1cc(CN2CCC3(CC2)COC(COCC2CC2)C3)no1 (centres undefined) | -107 |
| Cc1cccc(CO[C@H]2CN(c3nnc(C)s3)[C@@H]3CCCO[C@H]23)n1 | 4.47 |
| CCOC(=O)[C@H]1CNC[C@H]1C(=O)OCC | 9.24 |
| CCOCCN1CCO[C@H]2[C@H](OCc3ccccn3)CC[C@@H]21 | -113 |
| O=C([C@H]1CN(Cc2nccs2)C[C@H]2OCC[C@@H]12)N1CCCCO1 | -111 |
| Cc1nnc(N2CCCC3(CN(Cc4cccnc4)CCO3)C2)o1 (centres undefined) | 4.96 |
| CCS(=O)(=O)N1C[C@@H]2C[C@H](C(=O)N(C)C)[C@H](C1)O2 | 5.58 |
